From ChEMBL document CHEMBL4814059, “Redefining the Histone Deacetylase Inhibitor Pharmacophore: High Potency with No Zinc Cofactor Interaction” (ACS Med Chem Lett, 2021)
Active and inactive are the calls of the source. The calls are words filed in the database; no cut-off is given here.

Experiments:
[1] = molecular target: Histone deacetylase 1 (Homo sapiens, UniProt Q13547); assay: Inhibition of recombinant human C-terminal FLAG-tagged HDAC1 expressed in human HEK293F cells using Fluor-de-lys substrate as substrate incubated for 3 hrs followed by substrate addition and measured after 60 mins by fluorescence based assay
Histone deacetylase 1, sequence (Q13547 whole entry): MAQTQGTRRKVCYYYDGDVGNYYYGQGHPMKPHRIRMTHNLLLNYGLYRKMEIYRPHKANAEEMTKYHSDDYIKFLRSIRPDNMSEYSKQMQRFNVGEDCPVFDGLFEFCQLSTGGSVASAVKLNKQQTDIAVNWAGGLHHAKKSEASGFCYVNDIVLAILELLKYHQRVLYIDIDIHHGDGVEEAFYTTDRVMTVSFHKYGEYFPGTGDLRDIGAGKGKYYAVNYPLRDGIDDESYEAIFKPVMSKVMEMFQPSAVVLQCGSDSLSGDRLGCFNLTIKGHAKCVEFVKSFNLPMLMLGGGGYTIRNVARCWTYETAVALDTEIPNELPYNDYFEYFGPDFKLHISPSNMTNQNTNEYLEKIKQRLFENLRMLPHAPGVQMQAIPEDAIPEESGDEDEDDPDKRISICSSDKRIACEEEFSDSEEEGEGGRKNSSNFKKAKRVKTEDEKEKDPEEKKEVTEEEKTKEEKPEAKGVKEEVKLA

[2] = molecular target: Histone deacetylase 2 (Homo sapiens, UniProt Q92769); assay: Inhibition of recombinant human C-terminal FLAG-tagged HDAC2 expressed in human HEK293F cells using Fluor-de-lys substrate as substrate incubated for 3 hrs followed by substrate addition and measured after 60 mins by fluorescence based assay
Histone deacetylase 2, sequence (Q92769 whole entry, the tested form may be a part): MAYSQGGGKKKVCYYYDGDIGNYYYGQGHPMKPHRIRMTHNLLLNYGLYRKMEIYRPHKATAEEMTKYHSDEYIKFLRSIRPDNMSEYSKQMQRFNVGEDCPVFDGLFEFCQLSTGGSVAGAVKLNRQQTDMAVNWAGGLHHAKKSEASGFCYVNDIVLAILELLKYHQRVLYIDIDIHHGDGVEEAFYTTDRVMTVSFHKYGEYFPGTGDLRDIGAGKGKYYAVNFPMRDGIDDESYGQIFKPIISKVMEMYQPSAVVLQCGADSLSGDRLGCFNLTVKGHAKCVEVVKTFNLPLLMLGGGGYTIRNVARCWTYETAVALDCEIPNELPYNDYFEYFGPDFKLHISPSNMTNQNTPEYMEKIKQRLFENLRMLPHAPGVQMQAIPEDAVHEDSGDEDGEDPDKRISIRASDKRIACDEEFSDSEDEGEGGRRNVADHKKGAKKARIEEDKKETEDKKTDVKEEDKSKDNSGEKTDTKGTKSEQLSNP

[3] = molecular target: T1, Histone deacetylase 3 (Homo sapiens, UniProt O15379); assay: Inhibition of recombinant human FLAG-tagged HDAC3 expressed in human HEK293F cells co-expressing His6-tagged SMRT (1 to 899 residues) using Fluor-de-lys substrate as substrate incubated for 3 hrs followed by substrate addition and measured after 60 mins by fluorescence based assay
T1 sequence (O15379 whole entry, the tested form may be a part): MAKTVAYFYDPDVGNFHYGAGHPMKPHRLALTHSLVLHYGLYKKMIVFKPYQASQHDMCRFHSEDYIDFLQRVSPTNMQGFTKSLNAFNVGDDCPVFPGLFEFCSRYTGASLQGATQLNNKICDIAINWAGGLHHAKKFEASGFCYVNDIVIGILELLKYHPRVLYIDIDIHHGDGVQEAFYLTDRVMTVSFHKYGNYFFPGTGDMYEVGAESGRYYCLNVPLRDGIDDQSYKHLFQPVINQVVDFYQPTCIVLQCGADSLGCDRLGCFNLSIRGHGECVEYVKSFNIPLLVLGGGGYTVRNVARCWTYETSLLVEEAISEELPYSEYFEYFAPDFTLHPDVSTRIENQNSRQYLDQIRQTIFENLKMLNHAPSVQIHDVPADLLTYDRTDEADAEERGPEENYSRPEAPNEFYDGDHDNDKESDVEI

[4] = molecular target: T2, Class 1 histone deacetylase (Homo sapiens, UniProt Q13547+O15379+Q92769+Q9BY41); format: tissue-based; details: 2c4
T2 sequence (O15379 whole entry, looked up): as the sequence (O15379 whole entry, the tested form may be a part) above
T2 sequence (Q13547 whole entry, looked up): as the sequence (Q13547 whole entry) above
T2 sequence (Q92769 whole entry, looked up): as the sequence (Q92769 whole entry, the tested form may be a part) above
T2 sequence (Q9BY41 whole entry, looked up): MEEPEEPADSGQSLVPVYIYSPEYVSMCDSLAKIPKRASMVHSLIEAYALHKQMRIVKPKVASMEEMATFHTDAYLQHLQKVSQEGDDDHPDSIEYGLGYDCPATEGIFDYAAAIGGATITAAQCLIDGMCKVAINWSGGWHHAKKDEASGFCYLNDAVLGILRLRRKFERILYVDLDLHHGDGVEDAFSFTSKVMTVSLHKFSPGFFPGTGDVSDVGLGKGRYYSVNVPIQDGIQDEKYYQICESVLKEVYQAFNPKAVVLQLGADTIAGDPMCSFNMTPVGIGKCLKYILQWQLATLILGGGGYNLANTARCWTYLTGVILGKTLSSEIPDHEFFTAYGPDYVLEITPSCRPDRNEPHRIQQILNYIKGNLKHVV

[5] = Genotoxicity in Salmonella typhimurium TA1535 in presence of liver S9 fraction by Ames test; format: toxicity, subcellular; details: salmonella enterica subsp. enterica serovar typhimurium
Method in brief: (§1)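 Exploratory, non-GLP Ames mutagenicity test run on a 3-strain panel.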

[6] = molecular target: T3, Nuclear receptor subfamily 1 group I member 2 (Homo sapiens, UniProt O75469); assay: Activation of PXR (unknown origin) expressed in human DPX2 cells co-expressing luciferase gene under control of CYP3A4 promoter assessed as induction of CYP3A4 transcriptional activity incubated for overnight by luminescence based analysis; format: ADME, cell-based
T3 sequence (O75469 whole entry): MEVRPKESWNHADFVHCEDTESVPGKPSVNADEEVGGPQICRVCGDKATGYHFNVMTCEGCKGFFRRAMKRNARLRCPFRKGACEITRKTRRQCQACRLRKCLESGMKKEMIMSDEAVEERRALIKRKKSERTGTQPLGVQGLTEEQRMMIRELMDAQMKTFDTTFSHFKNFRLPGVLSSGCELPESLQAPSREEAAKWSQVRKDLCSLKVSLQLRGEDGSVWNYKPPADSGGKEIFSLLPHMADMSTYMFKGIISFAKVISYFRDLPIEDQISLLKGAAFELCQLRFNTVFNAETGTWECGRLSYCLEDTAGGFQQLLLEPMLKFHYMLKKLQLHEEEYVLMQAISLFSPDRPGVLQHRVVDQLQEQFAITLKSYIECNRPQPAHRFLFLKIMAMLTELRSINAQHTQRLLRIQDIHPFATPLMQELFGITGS

[7] = molecular target: Cytochrome P450 2C9 (Homo sapiens, UniProt P11712); assay: Inhibition of CYP2C9 in human liver microsomes assessed as reduction in 4'-hydroxy diclofenac level using diclofenac as substrate incubated for 10 mins by LC-MS/MS analysis; format: ADME
Cytochrome P450 2C9, sequence (P11712 whole entry): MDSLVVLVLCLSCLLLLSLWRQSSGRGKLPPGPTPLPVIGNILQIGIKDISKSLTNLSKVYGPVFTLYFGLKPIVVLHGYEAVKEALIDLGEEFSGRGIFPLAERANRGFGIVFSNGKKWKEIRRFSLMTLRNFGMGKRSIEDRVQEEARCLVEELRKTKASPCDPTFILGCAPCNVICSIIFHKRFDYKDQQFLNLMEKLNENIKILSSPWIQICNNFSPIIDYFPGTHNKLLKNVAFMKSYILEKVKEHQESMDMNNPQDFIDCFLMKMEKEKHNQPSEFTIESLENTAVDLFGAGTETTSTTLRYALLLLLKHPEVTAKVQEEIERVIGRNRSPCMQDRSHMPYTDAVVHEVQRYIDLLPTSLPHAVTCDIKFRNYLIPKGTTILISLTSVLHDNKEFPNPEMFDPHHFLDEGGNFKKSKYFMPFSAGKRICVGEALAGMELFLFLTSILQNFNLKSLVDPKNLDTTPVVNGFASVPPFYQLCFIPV

[8] = Genotoxicity in Salmonella typhimurium TA98 in presence of liver S9 fraction by Ames test; format: toxicity, subcellular; details: salmonella enterica subsp. enterica serovar typhimurium; method in brief: as §1
[9] = Genotoxicity in Salmonella typhimurium TA100 in presence of liver S9 fraction by Ames test; format: toxicity, subcellular; details: salmonella enterica subsp. enterica serovar typhimurium; method in brief: as §1
[10] = molecular target: T1, Histone deacetylase 3; assay: Inhibition of recombinant human FLAG-tagged HDAC3 expressed in human HEK293F cells co-expressing His6-tagged SMRT (1 to 899 residues) assessed as fast-on/fast-off kinetics inhibition using Fluor-de-lys substrate as substrate by fluorescence based analysis
[11] = molecular target: T1, Histone deacetylase 3; assay: Inhibition of recombinant human FLAG-tagged HDAC3 expressed in human HEK293F cells co-expressing His6-tagged SMRT (1 to 899 residues) assessed as rapid dissociation inhibition using Fluor-de-lys substrate as substrate measured after compound dilution by jump dilution based analysis
[12] = Fraction unbound in rat plasma; format: ADME, cell-free
[13] = molecular target: T2, Class 1 histone deacetylase; assay: Inhibition of class 1 HDAC in human Jurkat 2C4 model of HIV latency assessed as reactivation of HIV latency incubated for 18 to 24 hrs in presence of 5% heat inactivated NHS by Steady-Glo luciferase assay; format: tissue-based
[14] = molecular target: T2, Class 1 histone deacetylase; assay: Inhibition of class 1 HDAC in quiescent human primary T-cell model of VSV-G pseudotyped HIV-1 latency assessed as reactivation of HIV latency incubated for 24 hrs in presence of 10% FBS by NanoGlo luciferase assay; format: tissue-based
[15] = Plasma clearance in Wistar Han rat; format: ADME
[16] = Half life in Wistar Han rat; format: ADME; details: in vivo
[17] = Oral bioavailability in Wistar Han rat; format: ADME, organism-based; details: in vivo
[18] = molecular target: 5-hydroxytryptamine receptor 2B (Homo sapiens, UniProt P41595); assay: Inhibition of human 5HT2B receptor
5-hydroxytryptamine receptor 2B, sequence (P41595 whole entry): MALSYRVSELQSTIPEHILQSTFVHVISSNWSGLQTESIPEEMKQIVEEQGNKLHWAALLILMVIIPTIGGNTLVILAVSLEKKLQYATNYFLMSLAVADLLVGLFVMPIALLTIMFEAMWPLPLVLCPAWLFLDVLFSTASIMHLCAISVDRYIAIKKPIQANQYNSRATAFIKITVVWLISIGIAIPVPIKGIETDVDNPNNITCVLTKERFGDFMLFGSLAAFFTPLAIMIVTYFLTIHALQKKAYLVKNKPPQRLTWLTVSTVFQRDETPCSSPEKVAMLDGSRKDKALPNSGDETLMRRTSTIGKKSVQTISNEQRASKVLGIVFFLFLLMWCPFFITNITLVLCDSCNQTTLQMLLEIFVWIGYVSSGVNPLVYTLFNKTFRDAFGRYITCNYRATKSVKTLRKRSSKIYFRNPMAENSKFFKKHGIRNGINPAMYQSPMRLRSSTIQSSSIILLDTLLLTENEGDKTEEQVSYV
Method in brief: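 Off-target selectivity screen of 115 receptor, enzyme and transporter binding and biochemical assays. Compound tested in duplicate at 10 μM.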

[19] = molecular target: T2, Class 1 histone deacetylase; assay: Ratio of IC50 for inhibition of class 1 HDAC in human Jurkat 2C4 model of HIV latency in presence of 5% heat inactivated NHS to IC50 for inhibition of class 1 HDAC in human Jurkat 2C4 model of HIV latency in presence of 0.1% heat inactivated NHS by Steady-Glo luciferase assay
Method in brief: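 Latent HIV luciferase-reporter Jurkat cells were treated with compound and latency reversal was read as increased luminescence. […] Values are means of at least two measurements.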

Row | SMILES | IC50 [1] [µM] | IC50 [2] [µM] | IC50 [3] [µM] | IC50 [4] [µM] | EC50 [6] [µM] | IC50 [7] [µM] | Fu [12] | further results
1 | CC[C@H](NC(=O)C1CN(C)C1)c1ncc(-c2cc3ccccc3nc2OC)[nH]1 | 23 | > 50 | 28 | > 40 | – | – | – | –
2 | CCCC[C@H](NC(=O)C1CN(C)C1)c1ncc(-c2cc3ccccc3nc2OC)[nH]1 | 0.28 | 0.75 | 0.16 | 17 | > 30 | 50 | – | Activity [5]: Non-Toxic; Activity [8]: Non-Toxic; Activity [9]: Non-Toxic; inhibition [10]: Active; inhibition [11]: Active
3 | O=C(/C=C/c1cccc(S(=O)(=O)Nc2ccccc2)c1)NO [BELINOSTAT] | – | – | – | – | – | – | 0.138 | –
4 | CCCC[C@H](NC(=O)Cc1c[nH]c2ccc(OC)cc12)c1ncc(-c2cc3ccccc3nc2OC)[nH]1 | 0.25 | 0.5 | 0.36 | 0.86 | 2.5 | 1.6 | – | –
5 | CCCCC[C@H](NC(=O)C1CN(C)C1)c1ncc(-c2cc3ccccc3nc2OC)[nH]1 | 4.7 | > 17 | 3.5 | > 40 | – | – | – | –
6 | CCCC[C@H](NC(=O)[C@H](C)c1c(C)[nH]c2ccc(O)cc12)c1ncc(-c2cc3ccccc3nc2OC)[nH]1 | 0.037 | 0.087 | 0.0552 | 0.24 | 1.9 | 2.5 | 0.0006 | Activity [5]: Non-Toxic; IC50 [13]: 3.2 µM; IC50 [14]: 2.1 µM; Activity [8]: Non-Toxic; Activity [9]: Non-Toxic; clearance [15]: 1.5 L/h/kg; half-life [16]: 1.2 h; F [17]: 26%; IC50 [18]: < 1 µM; inhibition [10]: Active; inhibition [11]: Active; Ratio IC50 [19]: 10
7 | CCCC[C@H](NC(=O)[C@H](CN)c1c(C)[nH]c2ccc(O)cc12)c1ncc(-c2cc3ccccc3nc2OC)[nH]1 | 0.002 | 0.005 | 0.0047 | 1.3 | > 30 | > 50 | < 0.0001 | IC50 [13]: 7.4 µM; IC50 [14]: 4.5 µM
8 | CCCC[C@H](NC(=O)Cc1c[nH]c2ccccc12)c1ncc(-c2cc3ccccc3nc2OC)[nH]1 | 0.77 | 2.7 | 0.34 | 40 | 4.4 | 3.4 | – | –
9 | O=C(CCCCCCC(=O)Nc1ccccc1)NO [VORINOSTAT] | – | – | – | – | – | – | 0.75 | –
10 | COc1nc2ccccc2cc1-c1cnc(CNC(=O)C2CN(C)C2)[nH]1 | – | > 50 | 15 | – | – | – | – | –
11 | CCCC[C@H](NC(=O)[C@H](C)c1c(C)[nH]c2ccc(OC)cc12)c1ncc(-c2cc3ccccc3nc2OC)[nH]1 | 0.047 | 0.12 | 0.21 | 0.3 | 2.9 | 2.9 | – | –
12 | CCC[C@H](NC(=O)C1CN(C)C1)c1ncc(-c2cc3ccccc3nc2OC)[nH]1 | 0.39 | 3.4 | 0.3 | 11 | – | – | – | –
13 | CCCC[C@H](NC(=O)[C@H](CN)c1c(C)[nH]c2ccc(OC)cc12)c1ncc(-c2cc3ccccc3nc2OC)[nH]1 | – | – | – | – | – | – | < 0.0001 | –
14 | COc1nc2ccccc2cc1-c1cnc([C@H](C)NC(=O)C2CN(C)C2)[nH]1 | > 50 | > 50 | > 50 | > 40 | – | – | – | –
15 | CCCCCCCC[C@H](NC(=O)C1CN(C)C1)c1ncc(-c2cc3ccccc3nc2OC)[nH]1 | 18 | > 50 | 5.2 | > 40 | – | – | – | –
16 | CCC(=O)CCCCC[C@H](NC(=O)C1CN(C)C1)c1ncc(-c2cc3ccccc3nc2OC)[nH]1 | – | – | – | – | – | – | 0.0574 | –
